From ChEMBL document CHEMBL1127726, “Substituted 1,3-dipropylxanthines as irreversible antagonists of A1 adenosine receptors” (J Med Chem, 1994) come the findings set out here.

Assay [1] relates to Adenosine receptor A1 (Mesocricetus auratus). Briefly: Loss of specific binding of [3H]CPX to the A1-adenosine receptor of DDT1 MF-2 (DDT) cells at a concentration of 10 uM.
Another assay addresses Adenosine receptor A1. Briefly: Specific binding of [3H]CPX to the A1-adenosine receptor.
Assay [2] deals with Adenosine receptor A1 (Mesocricetus auratus). Briefly: Loss of specific binding of [3H]CPX to the A1-adenosine receptor of DDT1 MF-2 (DDT) cells at a concentration of 1 uM.
Assay [3] has as its target T1, Adenosine A2 receptor (Rattus norvegicus, UniProt P29276+P30543). Briefly: Inhibition of [3H]NECA binding to A2 adenosine receptor of PC12 cell membranes. Particulars: pc-12.
The target in assay [4] is T2, Adenosine receptor A1 (Homo sapiens) (UniProt P30542).
T2 sequence (whole entry): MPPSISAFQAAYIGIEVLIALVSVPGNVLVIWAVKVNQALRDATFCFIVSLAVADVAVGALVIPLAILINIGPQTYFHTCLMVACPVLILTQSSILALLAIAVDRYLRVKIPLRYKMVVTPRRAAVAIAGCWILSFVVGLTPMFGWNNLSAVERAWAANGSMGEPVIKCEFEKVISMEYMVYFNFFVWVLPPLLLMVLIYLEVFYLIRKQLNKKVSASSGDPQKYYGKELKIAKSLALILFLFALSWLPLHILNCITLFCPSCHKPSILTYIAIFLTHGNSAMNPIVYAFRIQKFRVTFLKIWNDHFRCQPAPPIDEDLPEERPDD
Briefly: Percentage loss of [3H]- CPX binding in cells pretreated with a xanthine derivative at 50 uM. The method, boiled down: (§1)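 DDT1 MF-2 monolayers, 1 day preconfluent, were exposed to xanthine in HBSS for 2 h at 37 °C, then washed 5 times (3 min each) in ligand-free HBSS. Membranes in 50 mM Tris-HCl pH 7.4 with 5 mM MgCl2 were incubated 2 h at room temperature with 0.06–4 nM [3H]CPX; 10 μM N6-cyclopentyladenosine defined nonspecific binding. Triplicate; Scatchard Bmax versus control.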

For assay [5], the target named is T1, Adenosine A2 receptor. Briefly: Binding of [3H]NECA to A2 adenosine receptor (post-Xanthine). It is filed as protein assay.
Assay [6] deals with T3, Adenosine A2 receptor (Rattus norvegicus) (UniProt P29276+P30543). Briefly: Loss of [3H]NECA binding to A2 adenosine receptor at 50 uM. It counts as protein assay. The method in brief: (§2)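 PC12 monolayers, 1 day preconfluent, were exposed to xanthine in HBSS for 2 h at 37 °C, then washed 7 times (3 min each) in ligand-free HBSS. Membranes in Tris-Mg pH 7.4 were bound 2 h at room temperature with 1–10 nM [3H]NECA plus adenosine deaminase; 10 μM NECA defined nonspecific binding. Triplicate; Scatchard Bmax compared with control.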

Assay [7] addresses T2, Adenosine receptor A1 (Homo sapiens). Briefly: Percent loss of [3H]CPX binding to A1 adenosine receptor of DDT1 MF-2 (DDT) cells 10 uM. The method in brief: as §1
The target in assay [8] is T1, Adenosine A2 receptor. Briefly: Binding of [3H]NECA to A2 adenosine receptor of PC12 cell membranes. The settings on record: pc-12. The method, boiled down:
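PC12 cell membranes (0.1–0.2 mg protein) were incubated 2 h at room temperature in 50 mM Tris-HCl pH 7.4 with 5 mM MgCl2, 1 nM [3H]NECA, adenosine deaminase 2 units/mL, and 7–10 xanthine concentrations. Nonspecific binding was set with 10 μM NECA. Bound ligand was separated by filtration and counted by scintillation. Run in triplicate; IC50 from Hill plots.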

Assay [9] has as its target T2, Adenosine receptor A1 (Homo sapiens). Briefly: Loss of [3H]CPX binding to A1 adenosine receptor of DDT1 MF-2 (DDT) cells at 0.1 uM. The method in brief:
as §1

For assay [10], the target named is T3, Adenosine A2 receptor (Rattus norvegicus). Briefly: Inhibition of [3H]NECA binding to A2 adenosine receptor of PC12 cell membranes at 50 uM. Particulars: PC-12. The method in brief:
as §2

Assay [11] relates to Adenosine receptor A1 (Mesocricetus auratus). Briefly: Loss of [3H]CPX binding to A1 adenosine receptor of DDT1 MF-2 (DDT) cells at 10 uM.
For assay [12], the target named is T2, Adenosine receptor A1 (Homo sapiens). Briefly: Loss of [3H]CPX binding to A1 adenosine receptor of DDT1 MF-2 (DDT) cells at 0.05 uM. The method, boiled down:
as §1

Assay [13] has the same target. Briefly: Loss of [3H]CPX binding to A1 adenosine receptor of DDT1 MF-2 (DDT) cells at 0.01 uM. The method in brief:
as §1

As to `CCCn1c(=O)c2nc(CCCNC(=O)c3cccc(S(=O)(=O)F)c3)[nH]c2n(CCC)c1=O`, in assay [1], the Loss was 30%.

As a reminder, the Kd is the constant that tells how readily two partners part at equilibrium. A high value points to a looser complex. In assay [1], `CCCn1c(=O)c2nc(CCNC(=O)c3ccc(S(=O)(=O)F)cc3)[nH]c2n(CCC)c1=O` registered a Loss of 72%. This compound also came in with an equilibrium dissociation constant (Kd) on Adenosine receptor A1 of 0.74 nM.

In assay [2], `CCCn1c(=O)c2nc(C3CCCC3)[nH]c2n(CC(C)OC(=O)CBr)c1=O` (centres undefined) displayed a Loss of 0%.

`O=C(OCCCn1c(=O)c2[nH]c(C3CCCC3)nc2n(CCCOC(=O)c2ccc(S(=O)(=O)F)cc2)c1=O)c1ccc(S(=O)(=O)F)cc1` came in with a Kd on Adenosine receptor A1 of 0.82 nM.

The compound `O=C(OCCCn1c(=O)c2nc(C3CCCC3)[nH]c2n(CCCOC(=O)c2ccc(S(=O)(=O)F)cc2)c1=O)c1ccc(S(=O)(=O)F)cc1` displayed a Loss in assay [1] of 50%.

By IC50 is commonly meant the point on the concentration scale where inhibition reaches its midpoint. A high value points to a need for much substance. In turn, `CCCn1c(=O)n(CCCOC(=O)c2ccc(S(=O)(=O)F)cc2)c(=O)c2[nH]c(C3CCCC3)nc21` registered an IC50 at Adenosine A2 receptor [3] of over 100000 nM.

Regarding `CCCn1c(=O)c2[nH]c(C3CCCC3)nc2n(CC(C)OC(=O)CBr)c1=O` (centres undefined), the Kd at Adenosine receptor A1 stood at 1.1 nM.

For `CCCn1c(=O)c2nc(CNC(=O)c3cccc(S(=O)(=O)F)c3)[nH]c2n(CCC)c1=O`, the Loss stood at 58% in assay [4], 0% in assay [6] and 38% in assay [7]. This compound registered a Kd on Adenosine A2 receptor [5] of 40 nM. For the same compound, the IC50 on Adenosine A2 receptor [3] is 45000 nM.

Regarding `CCCn1c(=O)c2nc(CCNC(=O)CBr)[nH]c2n(CCC)c1=O`, the Loss in assay [1] amounted to 28%.

`CCCn1c(=O)c2nc(CNC(=O)CBr)[nH]c2n(CCC)c1=O`: the Loss in [1] is 17%.

On Adenosine A2 receptor [8], `CCCn1c(=O)c2nc(CNC(=O)c3ccc(S(=O)(=O)F)cc3)[nH]c2n(CCC)c1=O` returned an IC50 of 49000 nM. On Adenosine A2 receptor [5], this compound yielded an equilibrium dissociation constant (Kd) of 51 nM. The Loss in assay [2] was 72%; in [1], 85%; in assay [9] it was 25%; in [10], 0%.

With `CCCn1c(=O)c2nc(CNC(=O)c3ccccc3)[nH]c2n(CCC)c1=O`, in assay [11], the Loss turned out to be 0%.

In assay [1], `CCCn1c(=O)c2nc(NC(=O)c3ccc(S(=O)(=O)F)cc3)[nH]c2n(CCC)c1=O` returned a Loss of 88%. At Adenosine receptor A1, this compound had a dissociation constant (Kd) of 1.1 nM.

The compound `CCCn1c(=O)c2nc(-c3ccc(Cl)c([N+](=O)[O-])c3)[nH]c2n(CCC)c1=O` came in with a Loss in [1] of 0%.

`CCCn1c(=O)c2[nH]c(CCCNC(=O)c3cccc(S(=O)(=O)F)c3)nc2n(CCC)c1=O` registered a Kd at Adenosine receptor A1 of 0.86 nM.

In the case of `CCCn1c(=O)c2nc(C3CCCC3)[nH]c2n(CCCOC(=O)c2cccc(S(=O)(=O)F)c2)c1=O`, the Loss in assay [2] was determined as 11%.

Turning to `CCCn1c(=O)c2nc(C3CCCC3)[nH]c2n(CCCOC(=O)c2ccc(S(=O)(=O)F)cc2)c1=O`, on Adenosine A2 receptor [5], the Kd was found to be 53 nM. Further, at Adenosine A2 receptor [3], the IC50 was found to be 9000 nM. The Loss in [12] came out at 74%; in [13] it was 60%.

At Adenosine A2 receptor [5], `CCCn1c(=O)c2nc(CCCNC(=O)c3ccc(S(=O)(=O)F)cc3)[nH]c2n(CCC)c1=O` returned a Kd of 43 nM. This compound returned an IC50 on Adenosine A2 receptor [3] of 26000 nM. Besides, the Loss in assay [6] was determined as 0%.

Compound `CCCn1c(=O)c2[nH]c(NC(=O)c3cccc(S(=O)(=O)F)c3)nc2n(CCC)c1=O` showed a Kd on Adenosine receptor A1 of 0.79 nM.

In assay [1], `CCCn1c(=O)c2nc(CCCCCN3C(=O)C=CC3=O)[nH]c2n(CCC)c1=O` yielded a Loss of 16%.

As to `CCCn1c(=O)c2nc(CCCCCNC(=O)CBr)[nH]c2n(CCC)c1=O`, the Loss in assay [1] is 7%.

For `CCCn1c(=O)c2nc(C3CCC(OC(=O)c4ccc(S(=O)(=O)F)cc4)C3)[nH]c2n(CCC)c1=O` (centres undefined), the Loss in assay [2] came to 16%.

Take `CCCn1c(=O)c2nc(NC(=O)c3cccc(S(=O)(=O)F)c3)[nH]c2n(CCC)c1=O`: the Loss in assay [1] was determined as 54%.
